Source: ChEMBL document CHEMBL1137900, “Quinazolinone fungal efflux pump inhibitors. Part 2: In vitro structure-activity relationships of (N-methyl-piperazinyl)-containing derivatives” (Bioorg Med Chem Lett, 2004)
≈ marks a conversion by molar mass, not a printed value.

Columns and labels:
Nakaseomyces glabratus [1] = test: In vitro minimum potentiation concentration to achieve an 8-fold reduction in fluconazole MIC against Candida glabrata strain YEM19 (overexpressing both CgDR1 and CgDR2); format: functional
Method in brief: (§1)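 Checkerboard assay in RPMI 1640 following the NCCLS M27-A broth dilution method. Fluconazole MIC was measured with and without varying concentrations of efflux pump inhibitor. MPC8 is the lowest inhibitor concentration giving an 8-fold reduction in fluconazole MIC. Some analogues were tested only in an abbreviated format: inhibitor concentration varied at fixed fluconazole of 1/8 and 1/32 MIC.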

Candida albicans [2] = test: In vitro minimum potentiation concentration to achieve an 8-fold reduction in fluconazole MIC against Candida albicans strain YEM15 (overexpressing both CDR1 and CDR2); format: functional; method in brief: as §1
Nakaseomyces glabratus [3] = test: In vitro concentration to inhibit Candida glabrata CgCDR1 transporter gene over-expressed in Saccharomyces cerevisiae strain Y170; format: functional, organism-based
Method in brief: (§2)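 Yeast strains over-expressing single pumps, inoculum 10^4 cells, incubated at 30 °C in YPD. Inhibitor concentration was varied against one fixed fluconazole concentration. That concentration was the geometric mean of the test strain's fluconazole MIC and that of the parent pump-deleted strain; for YEM172 it was 8 µg/ml.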

Nakaseomyces glabratus [4] = test: In vitro concentration to inhibit Candida glabrata CgCDR2 transporter gene over-expressed in Saccharomyces cerevisiae strain Y218; format: functional, organism-based; method in brief: as §2
Candida albicans [5] = test: In vitro concentration to inhibit Candida albicans CDR1 transporter gene over-expressed in Saccharomyces cerevisiae strain YEM172; format: functional, organism-based; method in brief: as §2
Candida albicans [6] = test: In vitro concentration to inhibit Candida albicans CDR2 transporter gene over-expressed in Saccharomyces cerevisiae strain YEM171; format: functional, organism-based; method in brief: as §2
Candida albicans [7] = test: In vitro minimum inhibitory concentration against Candida albicans; format: functional
Method in brief: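 C. albicans YEM15 (over-expresses CDR1 and CDR2) tested by broth dilution in RPMI 1640 following NCCLS reference method M27-A. The compound was tested alone, without fluconazole, across a range of concentrations, and the MIC was read as intrinsic antifungal activity.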

Saccharomyces cerevisiae [8] = test: In vitro concentration required to inhibit 80% growth of Saccharomyces cerevisiae strain Y218 (CgCDR2 over-expressed) after 48 h; format: functional
Saccharomyces cerevisiae [9] = test: In vitro concentration required to inhibit 80% growth of Saccharomyces cerevisiae strain YEM171 (CDR2 over-expressed) after 48 h; format: functional
Saccharomyces cerevisiae [10] = test: In vitro concentration required to inhibit 80% growth of Saccharomyces cerevisiae strain YEM172 (CDR1 over-expressed) after 48 h; format: functional
Candida albicans [11] = test: In vitro concentration required against Candida albicans strain YEM 15; format: functional
Saccharomyces cerevisiae [12] = test: In vitro concentration required to inhibit 80% growth of Saccharomyces cerevisiae strain Y170 (CgCDR1 over-expressed) after 48 h; format: functional
Saccharomyces cerevisiae [13] = test: In vitro concentration required to inhibit 80% growth of Saccharomyces cerevisiae strain YEM139 (PDR5 deleted) after 48 h; format: functional

Compound | MPC8 (Nakaseomyces glabratus [1]) | MPC8 (Candida albicans [2]) | further results
COc1ccc(NC(C)c2nc3ccccc3c(=O)n2N2CCN(C)CC2)c(OC)c1 (configuration not stated) | >32 µg/mL | >32 µg/mL | –
COc1ccc(N(C(=O)Nc2ccccc2)C(C)c2nc3ccccc3c(=O)n2N2CCN(C)CC2)c(OC)c1 (configuration not stated) | 16 µg/mL | 16 µg/mL | –
COc1ccc(N(C(=O)c2ccc(Cl)cc2)C(C)c2nc3ccccc3c(=O)n2N2CCN(C)CC2)c(OC)c1 (configuration not stated) | >32 µg/mL | 4 µg/mL | –
CC(c1nc2ccccc2c(=O)n1N1CCN(C)CC1)N(C(=O)Nc1ccc(F)cc1)c1ccc(F)cc1F (configuration not stated) | 32 µg/mL | 8 µg/mL | –
CC(c1nc2ccccc2c(=O)n1N1CCN(C)CC1)N(C(=O)Nc1ccc(F)cc1)c1ccccc1 (configuration not stated) | >32 µg/mL | >32 µg/mL | –
COc1ccc(N(C(=O)Nc2ccc(F)cc2)C(C)c2nc3cc(Cl)ccc3c(=O)n2N2CCN(C)CC2)c(OC)c1 (configuration not stated) | 0.5 µg/mL | 0.12 µg/mL | –
COc1ccc(N(C(=O)Nc2ccc(F)cc2)C(C)c2nc3cc(F)c(F)cc3c(=O)n2N2CCN(C)CC2)c(OC)c1 (configuration not stated) | 0.5 µg/mL | 0.12 µg/mL | –
COc1ccc(N(C(=O)Nc2ccc(F)cc2)C(C)c2nc3ccc(Cl)cc3c(=O)n2N2CCN(C)CC2)c(OC)c1 (configuration not stated) | 2 µg/mL | 0.25 µg/mL | –
COc1ccc(N(C(=O)NC(C)C)C(C)c2nc3ccccc3c(=O)n2N2CCN(C)CC2)c(OC)c1 (configuration not stated) | >32 µg/mL | >32 µg/mL | –
COc1ccccc1N(C(=O)Nc1ccc(F)cc1)C(C)c1nc2ccccc2c(=O)n1N1CCN(C)CC1 (configuration not stated) | >32 µg/mL | >32 µg/mL | –
COc1ccc(N(C(=O)Nc2nc3ccccc3s2)C(C)c2nc3ccccc3c(=O)n2N2CCN(C)CC2)c(OC)c1 (configuration not stated) | 16 µg/mL | 2 µg/mL | –
CCC(=O)Oc1ccc2nc(C(C)N(C(=O)Nc3ccc(F)cc3)c3ccc(OC)cc3OC)n(N3CCN(C)CC3)c(=O)c2c1 (configuration not stated) | 4 µg/mL | 4 µg/mL | –
COc1ccc(N(C(=O)Nc2ccc(F)cc2)C(C)c2nc3ccccc3c(=O)n2N2CCN(C)CC2)c(OC)c1 (configuration not stated) | 4 µg/mL | 4 µg/mL | –
COc1ccc(N(C(=O)Nc2ccc(F)cc2)C(C)c2nc3ccc(O)cc3c(=O)n2N2CCN(C)CC2)c(OC)c1 (configuration not stated) | 1 µg/mL | 16 µg/mL | –
COc1ccc(N(C(=O)Nc2ccc(F)cc2)C(C)c2nc3ccccc3c(=O)n2N2CCN(C)CC2)cc1 (configuration not stated) | 32 µg/mL | 8 µg/mL | –
Cc1ccc(N(C(=O)Nc2ccc(F)cc2)C(C)c2nc3ccccc3c(=O)n2N2CCN(C)CC2)c(C)c1 (configuration not stated) | >32 µg/mL | 8 µg/mL | –
COc1cc(OC)c(N(C(=O)Nc2ccc(F)cc2)C(C)c2nc3ccccc3c(=O)n2N2CCN(C)CC2)c(OC)c1 (configuration not stated) | >32 µg/mL | >32 µg/mL | –
COc1ccc(N(C(=O)Nc2cccc(C#N)c2)C(C)c2nc3ccccc3c(=O)n2N2CCN(C)CC2)c(OC)c1 (configuration not stated) | 32 µg/mL | 32 µg/mL | –
COc1ccc(N(C(=O)Nc2ccc(C)cc2)C(C)c2nc3ccccc3c(=O)n2N2CCN(C)CC2)c(OC)c1 (configuration not stated) | 4 µg/mL | 16 µg/mL | –
COc1ccc(N(C(=O)Nc2ccc(Cl)cc2)C(C)c2nc3ccccc3c(=O)n2N2CCN(C)CC2)c(OC)c1 (configuration not stated) | 1 µg/mL | 2 µg/mL | –
COc1ccc(N(C(=O)c2ccccc2Cl)C(C)c2nc3ccccc3c(=O)n2N2CCN(C)CC2)c(OC)c1 (configuration not stated) | >32 µg/mL | 4 µg/mL | –

Compound | MPC8 (Nakaseomyces glabratus [1]) | MPC8 (Candida albicans [2]) | further results
COc1cc(N(C(=O)Nc2ccc(F)cc2)C(C)c2nc3ccccc3c(=O)n2N2CCN(C)CC2)cc(OC)c1OC (configuration not stated) | >32 µg/mL | 8 µg/mL | –
COc1ccc(N(C(C)c2nc3ccccc3c(=O)n2N2CCN(C)CC2)S(=O)(=O)c2ccc(Cl)cc2)c(OC)c1 (configuration not stated) | >32 µg/mL | 32 µg/mL | –
COc1ccc(N(C(=O)Nc2ccc(F)cc2)C(C)c2nc3ccc(C)cc3c(=O)n2N2CCN(C)CC2)c(OC)c1 (configuration not stated) | 4 µg/mL | 0.5 µg/mL | –
COc1ccc(N(C(=O)Nc2ccc(F)cc2)C(C)c2nc3cccc(F)c3c(=O)n2N2CCN(C)CC2)c(OC)c1 (configuration not stated) | 8 µg/mL | 8 µg/mL | –
COc1ccc(N(C(=O)Nc2ccc(F)cc2)C(C)c2nc3ccc(F)cc3c(=O)n2N2CCN(C)CC2)c(OC)c1 (configuration not stated) | 2 µg/mL | 1 µg/mL | –
COc1ccc(N(C(=O)Nc2ccc(F)cc2)C(C)c2nc3cc(F)ccc3c(=O)n2N2CCN(C)CC2)c(OC)c1 (configuration not stated) | 1 µg/mL | 0.5 µg/mL | –
COc1ccc(N(C(=O)Nc2ccc(F)cc2)C(C)c2nc3c(OC)cccc3c(=O)n2N2CCN(C)CC2)c(OC)c1 (configuration not stated) | 8 µg/mL | 8 µg/mL | –
COc1ccc(N(C(=O)Nc2ccc(F)cc2)[C@H](C)c2nc3cc(F)ccc3c(=O)n2N2CCN(C)CC2)c(OC)c1 | >32 µg/mL | >32 µg/mL | IC50 (Nakaseomyces glabratus [3]): > 32 µg/mL; IC50 (Nakaseomyces glabratus [4]): > 32 µg/mL; IC50 (Candida albicans [5]): > 32 µg/mL; IC50 (Candida albicans [6]): > 32 µg/mL
COc1ccc(N(C(=O)Nc2cccc(Cl)c2)C(C)c2nc3ccccc3c(=O)n2N2CCN(C)CC2)c(OC)c1 (configuration not stated) | 4 µg/mL | 1 µg/mL | –
COc1ccc(N(C(=O)Nc2ccc(F)cc2)C(C)c2nc3ccc(OCC(N)=O)cc3c(=O)n2N2CCN(C)CC2)c(OC)c1 (configuration not stated) | >32 µg/mL | >32 µg/mL | –
CC(c1nc2ccccc2c(=O)n1N1CCN(C)CC1)N(C(=O)Nc1ccc(F)cc1)c1ccc(OCC2CC2)cc1OCC1CC1 (configuration not stated) | 2 µg/mL | 4 µg/mL | MIC (Candida albicans [7]): 32 µg/mL (≈ 49.9 µM)
COc1cccc(N(C(=O)Nc2ccc(F)cc2)C(C)c2nc3ccccc3c(=O)n2N2CCN(C)CC2)c1 (configuration not stated) | >32 µg/mL | 16 µg/mL | –
CC(c1nc2ccccc2c(=O)n1N1CCN(C)CC1)N(C)C(=O)Nc1ccc(F)cc1 (configuration not stated) | >32 µg/mL | >32 µg/mL | –
COc1ccc(N(C(=O)NS(=O)(=O)c2ccc(Cl)cc2)C(C)c2nc3ccccc3c(=O)n2N2CCN(C)CC2)c(OC)c1 (configuration not stated) | >32 µg/mL | >32 µg/mL | –
COc1ccc(NC(=O)N(c2ccc(OC)cc2OC)C(C)c2nc3ccccc3c(=O)n2N2CCN(C)CC2)cc1 (configuration not stated) | 2 µg/mL | 16 µg/mL | –
COc1ccc(N(C(=O)Oc2ccc(Cl)cc2)C(C)c2nc3ccccc3c(=O)n2N2CCN(C)CC2)c(OC)c1 (configuration not stated) | 32 µg/mL | 32 µg/mL | –
COc1ccc(N(C(=O)Nc2ccccc2Cl)C(C)c2nc3ccccc3c(=O)n2N2CCN(C)CC2)c(OC)c1 (configuration not stated) | >32 µg/mL | >32 µg/mL | –
COc1ccc(N(C(=O)Nc2ccc(F)cc2)C(C)c2nc3ccccc3c(=O)n2N2CCN(C)CC2)cc1OC (configuration not stated) | >32 µg/mL | >32 µg/mL | –
COc1ccc(N(C(=O)Nc2ccc(F)cc2)[C@@H](C)c2nc3cc(F)ccc3c(=O)n2N2CCN(C)CC2)c(OC)c1 | 0.5 µg/mL | 0.25 µg/mL | IC50 (Nakaseomyces glabratus [3]): 2 µg/mL (≈ 3.46 µM); IC50 (Nakaseomyces glabratus [4]): 32 µg/mL (≈ 55.3 µM); IC50 (Candida albicans [5]): 0.5 µg/mL (≈ 0.864 µM); IC50 (Candida albicans [6]): 16 µg/mL (≈ 27.7 µM)
COc1ccc(N(C(=O)Nc2ccc(F)cc2)C(C)c2nc3ccc(OC)cc3c(=O)n2N2CCN(C)CC2)c(OC)c1 (configuration not stated) | 2 µg/mL | 0.5 µg/mL | –
OC(Cn1cncn1)(Cn1cncn1)c1ccc(F)cc1F [FLUCONAZOLE] | – | – | MIC (Saccharomyces cerevisiae [8]): 2 µg/mL (≈ 6.53 µM); MIC (Saccharomyces cerevisiae [9]): 8 µg/mL (≈ 26.1 µM); MIC (Saccharomyces cerevisiae [10]): 128 µg/mL (≈ 418 µM); MIC (Candida albicans [11]): 128 µg/mL (≈ 418 µM); MIC (Saccharomyces cerevisiae [12]): 128 µg/mL (≈ 418 µM); MIC (Saccharomyces cerevisiae [13]): 0.5 µg/mL (≈ 1.63 µM)
